Measurements from ChEMBL document CHEMBL4043170, “1-Acetyl-5-phenyl-1H-pyrrol-3-ylacetate: An aldose reductase inhibitor for the treatment of diabetic nephropathy” (Bioorg Med Chem Lett, 2017).
Active and inactive are the calls of the source. No cut-off for these calls is given here.

Experiments:
Rattus norvegicus [1] = test: Antidiabetic activity in STZ-induced diabetic nephropathy Wistar rat model assessed as reduction in urinary microalbumin level at 40 to 160 mg/kg administered daily for 8 weeks measured up to 8 weeks by ELISA; assay type: functional, organism-based
In short: (§1)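 Male Wistar rats (300±50 g), adapted under specific pathogen-free conditions with free access to food and water. STZ diabetic nephropathy counted if blood glucose ≥13.88 mM with raised urinary microalbumin. Groups: saline, untreated DN, 40, 80 or 160 mg/kg, and reference inhibitor 100 mg/kg. Dosed daily for eight weeks. Urine and blood sampled at weeks 2, 4, 6 and 8. Mean ± SD, n = 8.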

[2] = biological target: Aldo-keto reductase family 1 member B1 (Rattus norvegicus, UniProt P07943); test: Inhibition of AR in Sprague-Dawley rat lens using DL-glyceraldehyde as substrate by spectrophotometric analysis
In short: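 Inhibition is expressed relative to uninhibited enzyme activity, set as 100%. For the kinetic study, DL-glyceraldehyde was used at 0.083, 0.125, 0.25 and 1.0 mM. […] Results were analysed by Lineweaver-Burk double-reciprocal plots of 1/V against 1/S.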

[3] = biological target: Aldo-keto reductase family 1 member B1 (Homo sapiens) (UniProt P15121); test: Uncompetitive inhibition of recombinant human AR at 60 to 140 nM in presence of various concentrations of DL-glyceraldehyde by Lineweaver-Burk plot analysis
HBZY-1 [4] = test: Cytoprotective activity against HG-induced cell death in rat HBZY-1 cells at 0.3 to 0.9 uM after 24 to 96 hrs by MTT assay; assay type: functional, cell-based
HBZY-1 [5] = test: Cytoprotective activity against HG-induced cell death in rat HBZY-1 cells at 0.9 uM after 24 to 96 hrs by MTT assay; assay type: functional, cell-based
HBZY-1 [6] = test: Cytoprotective activity against HG-induced cell death in rat HBZY-1 cells assessed as […] at 0.3 uM by Annexin V-FITC/propidium iodide staining-based flow cytometric analysis (reference value: 2.83); assay type: functional
HBZY-1 [7] = test: Cytoprotective activity against HG-induced cell death in rat HBZY-1 cells assessed as […] at 0.6 uM by Annexin V-FITC/propidium iodide staining-based flow cytometric analysis (reference value: 2.83); assay type: functional
HBZY-1 [8] = test: Cytoprotective activity against HG-induced cell death in rat HBZY-1 cells assessed as […] at 0.9 uM by Annexin V-FITC/propidium iodide staining-based flow cytometric analysis (reference value: 2.83); assay type: functional
HBZY-1 [9] = test: Cytoprotective activity against HG-induced cell death in rat HBZY-1 cells assessed as […] by measuring early apoptotic cells at 0.3 uM by Annexin V-FITC/propidium iodide staining-based flow cytometric analysis (reference value: 8.13%); assay type: functional
HBZY-1 [10] = test: Cytoprotective activity against HG-induced cell death in rat HBZY-1 cells assessed as […] by measuring late apoptotic cells at 0.3 uM by Annexin V-FITC/propidium iodide staining-based flow cytometric analysis (reference value: 18.81%); assay type: functional
HBZY-1 [11] = test: Cytoprotective activity against HG-induced cell death in rat HBZY-1 cells assessed as […] by measuring early apoptotic cells at 0.6 uM by Annexin V-FITC/propidium iodide staining-based flow cytometric analysis (reference value: 8.13%); assay type: functional
HBZY-1 [12] = test: Cytoprotective activity against HG-induced cell death in rat HBZY-1 cells assessed as increase in apoptosis by measuring late apoptotic cells at 0.6 uM by Annexin V-FITC/propidium iodide staining-based flow cytometric analysis (reference value: 18.81%); assay type: functional
HBZY-1 [13] = test: Cytoprotective activity against HG-induced cell death in rat HBZY-1 cells assessed as […] by measuring early apoptotic cells at 0.9 uM by Annexin V-FITC/propidium iodide staining-based flow cytometric analysis (reference value: 8.13%); assay type: functional
HBZY-1 [14] = test: Cytoprotective activity against HG-induced cell death in rat HBZY-1 cells assessed as increase in apoptosis by measuring late apoptotic cells at 0.9 uM by Annexin V-FITC/propidium iodide staining-based flow cytometric analysis (reference value: 18.81%); assay type: functional
HBZY-1 [15] = test: Cytoprotective activity against HG-induced cell death in rat HBZY-1 cells assessed as […] at 0.3 to 0.9 uM by Hoechst staining-based analysis; assay type: functional
In short: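 HBZY-1 rat mesangial cells grown in low-glucose DMEM (5.56 mM) with 10% FBS at 37°C and 5% CO2. Pretreated, then exposed to 33 mM glucose. 1×10^4 cells seeded per well, fixed in 70% ethanol for 20 min at room temperature, and stained with Hoechst for 5 min. Imaged by fluorescence microscopy at 400×.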

Rattus norvegicus [16] = test: Antidiabetic activity in STZ-induced diabetic nephropathy Wistar rat model assessed as reduction in blood glucose level at 40 to 160 mg/kg administered daily for 8 weeks measured up to 8 weeks by ELISA; assay type: functional, organism-based; in short: as §1
Rattus norvegicus [17] = test: Antidiabetic activity in STZ-induced diabetic nephropathy Wistar rat model assessed as increase in total antioxidant capacity at 40 to 160 mg/kg administered daily for 8 weeks measured up to 8 weeks by ELISA; assay type: functional, organism-based; in short: as §1
Rattus norvegicus [18] = test: Antidiabetic activity in STZ-induced diabetic nephropathy Wistar rat model assessed as increase in total superoxide dismutase level at 40 to 160 mg/kg administered daily for 8 weeks measured up to 8 weeks by ELISA; assay type: functional, organism-based; in short: as §1
Rattus norvegicus [19] = test: Antidiabetic activity in STZ-induced diabetic nephropathy Wistar rat model assessed as increase in catalase level at 40 to 160 mg/kg administered daily for 8 weeks measured up to 8 weeks by ELISA; assay type: functional, organism-based; in short: as §1
Rattus norvegicus [20] = test: Antidiabetic activity in STZ-induced diabetic nephropathy Wistar rat model assessed as increase in glutathione level at 40 to 160 mg/kg administered daily for 8 weeks measured up to 8 weeks by ELISA; assay type: functional, organism-based; in short: as §1
Rattus norvegicus [21] = test: Protection against […] in Wistar rat model assessed as reduction in glomerular mesangial hyperplasia at 40 to 160 mg/kg administered daily for 8 weeks measured after 8 weeks by hematoxylin/eosin dye-based analysis; assay type: functional, organism-based; in short: as §1
HBZY-1 [22] = test: Downregulation of collagen 4 levels in rat HBZY-1 cells at 0.3 to 0.9 uM by Western blot analysis; assay type: functional, cell-based
HBZY-1 [23] = test: Downregulation of laminin levels in rat HBZY-1 cells at 0.3 to 0.9 uM by Western blot analysis; assay type: functional, cell-based
Rattus norvegicus [24] = test: Antidiabetic activity in STZ-induced diabetic nephropathy Wistar rat model assessed as decrease in laminin level at 40 to 160 mg/kg administered daily for 8 weeks measured up to 8 weeks by ELISA
Rattus norvegicus [25] = test: Antidiabetic activity in STZ-induced diabetic nephropathy Wistar rat model assessed as decrease in collagen 4 level at 40 to 160 mg/kg administered daily for 8 weeks measured up to 8 weeks by ELISA
HBZY-1 [26] = test: Cytoprotective activity against HG-induced cell death in rat HBZY-1 cells assessed as […] by measuring early apoptotic cells at 10 uM by Annexin V-FITC/propidium iodide staining-based flow cytometric analysis (reference value: 8.13%); assay type: functional
HBZY-1 [27] = test: Cytoprotective activity against HG-induced cell death in rat HBZY-1 cells assessed as increase in apoptosis by measuring late apoptotic cells at 10 uM by Annexin V-FITC/propidium iodide staining-based flow cytometric analysis (reference value: 18.18%); assay type: functional

For `CC(=O)Oc1cc(-c2ccccc2)n(C(C)=O)c1`, the Activity (Rattus norvegicus [1]) was “Active”, the IC50 [2] was 22.3 nM and the inhibition [3] was “Active”. For the same compound, the Activity (HBZY-1 [4]) was “Active”, the Activity (HBZY-1 [5]) was “Active” and the “fold change (FC)” value (HBZY-1 [6]) was 2.29. For the same compound, the “fold change (FC)” value (HBZY-1 [7]) was 2.07, the “fold change (FC)” value (HBZY-1 [8]) was 1.93 and the Activity (HBZY-1 [9]) was 8.18%. It also gave an Activity (HBZY-1 [10]) of 13.67%, an Activity (HBZY-1 [11]) of 5.66% and an Activity (HBZY-1 [12]) of 10.31%. For the same compound, the Activity (HBZY-1 [13]) was 9.97%, the Activity (HBZY-1 [14]) was 8.45% and the Activity (HBZY-1 [15]) was “Active”. The Activity (Rattus norvegicus [16]) was “Active”, the Activity (Rattus norvegicus [17]) was “Active” and the Activity (Rattus norvegicus [18]) was “Active”. For the same compound, the Activity (Rattus norvegicus [19]) was “Active”, the Activity (Rattus norvegicus [20]) was “Active” and the Activity (Rattus norvegicus [21]) was “Active”. For the same compound, the Activity (HBZY-1 [22]) was “Active”, the Activity (HBZY-1 [23]) was “Active” and the Activity (Rattus norvegicus [24]) was “Active”. The Activity (Rattus norvegicus [25]) was “Active”.

`CC(/C=C1\SC(=S)N(CC(=O)O)C1=O)=C\c1ccccc1` was tested, and the “fold change (FC)” value (HBZY-1 [8]) was 1.81, the Activity (HBZY-1 [22]) was “Active” and the Activity (HBZY-1 [23]) was “Active”. It also gave an Activity (HBZY-1 [26]) of 8.98% and an Activity (HBZY-1 [27]) of 8.31%.
